A short description of data set [1]: Ratio of drug level in brain to blood in complete Freund's adjuvant-induced rat inflammatory pain model at 10 mg/kg, po administered after 23 hrs of adjuvant challenge measured after 1 hr. It counts as ADME, organism-based. Also noted: dose 10 mg/kg, route oral. The settings on record: brain and blood. A digest of the protocol: (§1)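 Rat CFA inflammatory pain model: oral dosing at 1, 3 or 10 mg/kg 23 h after intraplantar adjuvant; blood and brain sampled 1 h post-dose from the same animal; Br:Bl ratio is the mean from three animals.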

Data set [2] is described as follows: Drug level in blood of complete Freund's adjuvant induced rat inflammatory pain model at 10 mg/kg, bid measured after 1 hr on day 1. It counts as ADME, organism-based. Also noted: dose 10 mg/kg. The settings on record: read-out: Drug uptake. Summed up: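 Satellite group dosed at 10 mg/kg b.i.d. for 5 days; blood sampled 1 h post-dose on day 1 and on day 5.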

A short description of data set [3]: Ratio of drug level in brain to blood in complete Freund's adjuvant induced rat inflammatory pain model at 3 mg/kg, po bid for 5 days measured after 1 hr on day 5.
Data set [4] can be described thus: Ratio of drug level in brain to blood in complete Freund's adjuvant-induced rat inflammatory pain model at 1 mg/kg, po administered after 23 hrs of adjuvant challenge measured after 1 hr. In kind it is ADME, organism-based. The settings on record: brain and blood. Also noted: dose 1 mg/kg, route oral. Summed up:
as §1

Data set [5] is described as follows: Intrinsic clearance in cynomolgus monkey hepatocytes measured per gram of liver at 0.54 to 0.7 X 10^6 cells/ml cell density. In kind it is ADME, cell-based, Macaca fascicularis, Hepatocyte. A digest of the protocol:
(§2)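 Intrinsic clearance in hepatocytes expressed as mL/min/g liver. Cell densities were 0.15–0.2 × 10^6 cells/mL or 0.54–0.7 × 10^6 cells/mL.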

For another data set, the system named is Rattus norvegicus. Briefly: […] activity against complete Freund's adjuvant induced inflammatory pain in po dosed rat assessed as reversal of hypersensitivity post-adjuvant challenge after 1 hr. In kind it is functional. Summed up:
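Rats given adjuvant by intraplantar injection; oral dosing at 1, 3 and 10 mg/kg 23 h later. Hypersensitivity assessed by weight-bearing 1 h post-dose. ED50 derived across doses.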

Data set [6] in a line: Ratio of drug level in brain to blood of rat at 0.5 mg/kg/hr administered by infusion for 12 hrs. The settings on record: brain and blood, intravenous.
In a further data set the test system is Hepatocyte. As to the kind of experiment: Intrinsic clearance in human hepatocytes measured per gram of liver at 0.15 to 0.2 X 10^6 cells/ml cell density. In kind it is ADME, cell-based. A digest of the protocol:
as §2

Data set [7] can be described thus: Drug level in rat blood at 0.5 mg/kg/hr administered by infusion for 12 hrs. It counts as ADME, organism-based. To be noted: intravenous, read-out: Drug uptake. Summed up:
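Steady-state 12 h infusion at 5 mL/kg/h to reach a target dose of 0.5 mg/kg/h; blood and brain concentrations measured. Data are the mean from three animals.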

Data set [8] concerns the target Prostaglandin F2-alpha receptor (Homo sapiens, UniProt P43088). Briefly: Inhibition of FP receptor.
Data set [9] can be described thus: Drug level in brain of complete Freund's adjuvant-induced rat inflammatory pain model at 10 mg/kg, po administered after 23 hrs of adjuvant challenge measured after 1 hr. The settings on record: brain, read-out: Drug uptake. On the set-up: dose 10 mg/kg, route oral. In kind it is ADME, organism-based. A digest of the protocol:
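CFA rat study: oral doses of 1, 3 or 10 mg/kg given 23 h after intraplantar adjuvant, samples 1 h post-dose. Blood values are the mean from seven animals. Brain values are the mean from three animals.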

Data set [10] deals with T1, Prostaglandin G/H synthase 2 (Homo sapiens, UniProt P35354).
T1 sequence (P35354 whole entry): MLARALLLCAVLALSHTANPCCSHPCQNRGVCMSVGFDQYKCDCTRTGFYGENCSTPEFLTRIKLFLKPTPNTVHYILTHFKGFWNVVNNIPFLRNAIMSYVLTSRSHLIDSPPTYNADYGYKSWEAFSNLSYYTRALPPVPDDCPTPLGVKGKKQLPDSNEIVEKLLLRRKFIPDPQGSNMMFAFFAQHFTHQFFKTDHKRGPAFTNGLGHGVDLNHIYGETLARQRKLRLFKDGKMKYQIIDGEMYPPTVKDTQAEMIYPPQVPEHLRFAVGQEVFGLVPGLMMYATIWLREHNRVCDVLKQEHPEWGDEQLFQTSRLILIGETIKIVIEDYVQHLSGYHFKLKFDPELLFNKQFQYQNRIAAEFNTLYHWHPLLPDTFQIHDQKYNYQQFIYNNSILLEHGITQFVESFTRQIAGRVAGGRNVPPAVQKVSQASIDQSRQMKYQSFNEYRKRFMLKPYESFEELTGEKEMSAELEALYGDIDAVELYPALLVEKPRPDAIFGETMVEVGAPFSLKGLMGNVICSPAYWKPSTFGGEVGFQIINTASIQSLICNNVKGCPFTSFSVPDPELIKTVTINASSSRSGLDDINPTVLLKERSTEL
Briefly: Inhibition of COX2.

Data set [11] can be described thus: Half life in Beagle dog at 1 mg/kg administered by intravenous infusion for 1 hr. In kind it is ADME, organism-based, Canis lupus familiaris. On the set-up: dose 1 mg/kg, route intravenous. To be noted: in vivo. Summed up:
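Intravenous administration as a 1 h infusion of a 1 mg/kg dose. Rats were male Sprague-Dawley; dogs were beagle; monkeys were cynomolgus. Blood clearance, Vss and half-life determined.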

The next data set deals with Cytochrome P450 2D6 (Homo sapiens, UniProt P10635). Briefly: Inhibition of human CYP2D6. It counts as ADME. A digest of the protocol:
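Inhibition of metabolism of fluorometric substrates (Cypex protocol); IC50 values are the mean of three experiments ± standard deviation.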

Broadly, the Kp is tissue or fluid exposure divided by exposure in the circulation. A word on the ED50: it is the dose at which the effect has come halfway, by size or by number of responders. By IC50 is commonly meant the point on the concentration scale where inhibition reaches its midpoint. Broadly, the half-life is how long it takes for the measured level to halve.

The structures appear in SMILES notation.

Sequence of Prostaglandin F2-alpha receptor (P43088 whole entry): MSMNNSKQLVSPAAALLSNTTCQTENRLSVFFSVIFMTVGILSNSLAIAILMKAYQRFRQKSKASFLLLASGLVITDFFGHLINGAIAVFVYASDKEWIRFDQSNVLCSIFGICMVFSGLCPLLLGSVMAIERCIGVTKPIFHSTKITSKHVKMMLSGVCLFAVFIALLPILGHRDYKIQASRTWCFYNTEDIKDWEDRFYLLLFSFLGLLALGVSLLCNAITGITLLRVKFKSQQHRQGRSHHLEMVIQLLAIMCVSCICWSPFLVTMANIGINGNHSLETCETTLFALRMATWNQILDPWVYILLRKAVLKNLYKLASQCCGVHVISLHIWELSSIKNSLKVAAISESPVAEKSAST
Sequence of Cytochrome P450 2D6 (P10635 whole entry): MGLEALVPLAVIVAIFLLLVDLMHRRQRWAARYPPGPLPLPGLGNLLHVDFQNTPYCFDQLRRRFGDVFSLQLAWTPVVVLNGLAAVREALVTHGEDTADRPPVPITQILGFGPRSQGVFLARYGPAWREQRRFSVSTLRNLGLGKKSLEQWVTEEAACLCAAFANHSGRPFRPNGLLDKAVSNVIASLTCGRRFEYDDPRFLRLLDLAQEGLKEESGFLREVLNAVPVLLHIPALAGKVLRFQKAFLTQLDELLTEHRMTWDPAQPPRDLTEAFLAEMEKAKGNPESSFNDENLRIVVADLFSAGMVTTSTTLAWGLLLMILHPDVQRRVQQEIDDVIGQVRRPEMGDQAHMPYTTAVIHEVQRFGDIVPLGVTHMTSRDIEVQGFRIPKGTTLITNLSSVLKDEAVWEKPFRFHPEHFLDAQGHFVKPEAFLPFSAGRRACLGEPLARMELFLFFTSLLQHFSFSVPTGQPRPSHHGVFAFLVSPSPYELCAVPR

Turning to `O=C([O-])c1cccc(Cc2cc(Cl)ccc2OCc2ccc(Cl)cc2F)n1.[Na+]`, the results for the partition ratio (Kp) at 1 h in [1] and in [4] were 0.39 and 0.37, respectively. The results for the concentration at 1 h in data set [2] and in [9] were 2390 nM and 501 nM, respectively. Besides, in [3], the concentration ratio (Kp) at 1 hr turned out to be 0.34. Also, the CL in data set [5] is 2.7 mL/min/g; in the data set with Hepatocyte, 3.7 mL/min/g. The ED50 in the data set with Rattus norvegicus worked out at 2.6 mg/kg. For the same compound, the concentration ratio (Kp) at 12 h in data set [6] was found to be 0.24. Moreover, in data set [7], the concentration at 12 h was 955 nM. For the same compound, the IC50 in data set [8] was over 10 µM; in [10], over 100 µM; at Cytochrome P450 2D6, over 100 µM. The half-life in [11] was 1.1 h.
